Laboratory results as given in ChEMBL document CHEMBL4261527, “Benzylsulfanyl benzo-heterocycle amides and hydrazones as new agents against drug-susceptible and resistant Mycobacterium tuberculosis” (Medchemcomm, 2017).
In brackets after ≈: the same amount, converted by molar mass. Activity calls are given as the source filed them. No cut-off for these calls is given here.

Columns and labels:
[1] = system: Mycobacterium tuberculosis; test: Antimycobacterial activity against extensively drug-resistant Mycobacterium tuberculosis clinical isolate; format: functional
Method in brief: (§1)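 Clinical isolates coded 960 (drug-susceptible), 330 (MDR) and 431 (XDR); MIC reported in μM.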

[2] = system: Mycobacterium tuberculosis; test: Antimycobacterial activity against multidrug-resistant Mycobacterium tuberculosis clinical isolate; format: functional; method in brief: as §1
[3] = system: Mycobacterium tuberculosis; test: Antimycobacterial activity against ethionamide-resistant Mycobacterium tuberculosis ATCC 35830 by resazurin dye based fluorimetric method; format: functional
[4] = system: Mycobacterium tuberculosis; test: Antitubercular activity against Mycobacterium tuberculosis H37Ra harboring pTYOK infected in Balb/c mouse assessed as bacterial growth inhibition at 3.1 mg/kg qd measured at 2 days interval for 6 days by luminometric method; format: functional, organism-based
Method in brief: (§2)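 Mice infected with marker-free autoluminescent Mtb H37Ra and dosed once daily for 6 consecutive days; vehicle CMC-Na. Read-out is the luminescence ratio RLU on day n over RLU on day 0, plotted against days after the first treatment.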

[5] = system: Mycobacterium tuberculosis; test: Potency index, ratio of ftivazide MIC to test compound MIC for extensively drug-resistant Mycobacterium tuberculosis clinical isolate; format: functional
[6] = system: Mycobacterium tuberculosis; test: Antimycobacterial activity against kanamycin-resistant Mycobacterium tuberculosis ATCC 35827 by resazurin dye based fluorimetric method; format: functional
[7] = system: Mycobacterium tuberculosis; test: Antimycobacterial activity against streptomycin-resistant Mycobacterium tuberculosis ATCC 35820 by resazurin dye based fluorimetric method; format: functional
[8] = system: Mycobacterium tuberculosis; test: Antimycobacterial activity against rifampicin-resistant Mycobacterium tuberculosis H37Rv by resazurin dye based fluorimetric method; format: functional
[9] = system: Mycobacterium tuberculosis; test: Antimycobacterial activity against ethambutol-resistant Mycobacterium tuberculosis ATCC 35837 by resazurin dye based fluorimetric method; format: functional
[10] = system: Mycobacterium tuberculosis; test: Potency index, ratio of isoniazid MIC to test compound MIC for extensively drug-resistant Mycobacterium tuberculosis clinical isolate; format: functional
[11] = system: Mycobacterium tuberculosis; test: Antitubercular activity against Mycobacterium tuberculosis H37Ra harboring pTYOK infected in Balb/c mouse assessed as bacterial growth inhibition at 10 mg/kg qd measured at 2 days interval for 6 days by luminometric method; format: functional, organism-based; method in brief: as §2

SMILES | MIC [1] [µM] | MIC [2] [µM] | MIC [3] [µg/mL] | growth inhibition (GI) [4] | Ratio [5] | MIC [6] [µg/mL] | MIC [7] [µg/mL] | MIC [8] [µg/mL] | MIC [9] [µg/mL] | Ratio [10] | growth inhibition (GI) [11]
NNC(=O)c1ccncc1 [ISONIAZID] | 64 (≈ 8.78 µg/mL) | 8 (≈ 1.1 µg/mL) |  |  |  |  |  |  |  |  | 
O=C(N/N=C/c1ccc(CSc2nc3ccccc3o2)cc1)c1ccncc1 | 3.2 (≈ 1.24 µg/mL) | 6.4 (≈ 2.49 µg/mL) | 1.25 (≈ 3.22 µM) | Active | 10 | 0.156 (≈ 0.402 µM) | 0.156 (≈ 0.402 µM) | 0.312 (≈ 0.803 µM) | 0.156 (≈ 0.402 µM) | 20 | 
O=C(NCc1ccc(CSc2nc3ccccc3o2)cc1)c1ccncc1 | 16 (≈ 6.01 µg/mL) | 2 (≈ 0.751 µg/mL) |  |  |  |  |  |  |  |  | 
CO[C@H]1/C=C/O[C@@]2(C)Oc3c(C)c(O)c4c(O)c(c(/C=N/N5CCN(C)CC5)c(O)c4c3C2=O)NC(=O)/C(C)=C\C=C\[C@H](C)[C@H](O)[C@@H](C)[C@@H](O)[C@@H](C)[C@H](OC(C)=O)[C@@H]1C [RIFAMPIN] | > 19 | > 19 |  |  |  |  |  |  |  |  | Active
O=C(N/N=C/c1ccc(CSc2nc3ccccc3s2)cc1)c1ccncc1 | > 12.8 | 6.4 (≈ 2.59 µg/mL) | 1.25 (≈ 3.09 µM) |  |  | 0.312 (≈ 0.771 µM) | 0.312 (≈ 0.771 µM) | 0.625 (≈ 1.55 µM) | 0.312 (≈ 0.771 µM) |  | 
COc1cc(/C=N/NC(=O)c2ccncc2)ccc1O [FTIVAZIDE] | 32 (≈ 8.68 µg/mL) | 16 (≈ 4.34 µg/mL) | 1.25 (≈ 4.61 µM) |  |  | 0.156 (≈ 0.575 µM) | 0.312 (≈ 1.15 µM) | 0.312 (≈ 1.15 µM) | 0.312 (≈ 1.15 µM) |  | 
O=C(N/N=C/c1ccc(CSc2nc3ccccc3[nH]2)cc1)c1ccncc1 | > 12.8 | 6.4 (≈ 2.48 µg/mL) | 1.25 (≈ 3.23 µM) |  |  | 0.156 (≈ 0.403 µM) | 0.156 (≈ 0.403 µM) | 0.312 (≈ 0.805 µM) | 0.156 (≈ 0.403 µM) |  | 
